Fewer inactive variants are shown than the library holds.

The values that follow come from the RNAGym collection of RNA variant scans (doi:10.1126/science.aae0568).

The labels stand for the following.
B1: tRNA (parent)
chain: GUUCCGUUGGCGUAAUGGUAACGCGUCUCCCUCCUAAGGAGAAGACUGCGGGUUCGAGUCCCGUACGGAACG

The variants in this data set derive from B1. Briefly: yeast fitness relative to wild type (ratio to wild type); higher = fitter; tRNA-Arg(CCU), competitive growth, 37 C, YPD. In outline:
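Gene amplicons from the start population and from each of six end populations were read by 100-nucleotide paired-end sequencing. Those end populations came from pooled Saccharomyces cerevisiae strains carrying tRNA-Arg(CCU) gene variants at the native locus, competed in YPD at 37°C for 24 hours. Fitness relative to wild type was worked out from changes in genotype frequencies. Genotypes needed ≥ 100 starting reads, and estimates < 0.5 were set to 0.5.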
For the variant U3G A21G C31G C33U A43U G56A A69U, the yeast fitness was at most 0.5.

With A20U G25A, the yeast fitness was 1.03. Regarding A21G G41C A69U, the yeast fitness amounted to 0.682.

C30U C46G: the yeast fitness came out at 0.874. With U2A C27A the figure was 0.894.

In the case of U7C U13G C30U A65U, the yeast fitness was determined as 0.619. For A37U U64C, the yeast fitness turned out to be 0.77. With G17A U35A U54G the figure was at most 0.5; with U7G G50C G67C, at most 0.5. The same measure for C22U C31U C60G A70G: at most 0.5.

Consider U13G U28A C55G C66A, for which the yeast fitness worked out at 0.63. The same measure for U3A C11U A37U G41A G52C A57C: at most 0.5; for C5A G17C G18C C61G: at most 0.5; for G12C G17A A20U C34A G41C: at most 0.5. The same measure for U7A G10C C27G U32A G56C: at most 0.5.

With U7C C11U C31U C33G C49A G51A, the yeast fitness is at most 0.5. With C5U C31U C46U G51A the figure was 0.69; with C30U C31A A40U C49A, 0.682. The same measure for C11G A37C C46G G48A: at most 0.5; for C27G U28C C61U: at most 0.5.

Regarding A15U C33U A36G C62G A69C, the yeast fitness is at most 0.5.

In the case of A40G G58A A70C, the yeast fitness came to 0.593.

For C31G G56C C61A, the yeast fitness was at most 0.5. The same measure for U7A C31A G39C G56C: at most 0.5; for G23A A43G: 0.684. The same measure for A21C C22U C46U G48A G56A C60A C62A: at most 0.5.

For C5A C34G, the yeast fitness was determined as 0.589.

Take C5G C11A C29G C33U G50A: the yeast fitness is at most 0.5.

For the variant U19C G23A C24G A40U A65U, the yeast fitness was at most 0.5.

In the case of U8A G52A G56U, the yeast fitness is at most 0.5. With C4U U19A A37G G44C A57U G68C the figure was at most 0.5; with C4A C24A, 0.595; with G50C, 0.844.

Consider A20U U47C C60G A65U A70G, for which the yeast fitness is 0.573.

Take A20U C24U G48A C55U C60G: the yeast fitness is at most 0.5. The same measure for G25C G52C: 0.574.

On to C34A C60G, for which the yeast fitness is 0.664.

For A37U C60G, the yeast fitness was 0.516. As for C31U A40G A42C G44A A45U, the yeast fitness was at most 0.5. U8G A14U G18A G50A A57U A70G: the yeast fitness is at most 0.5. With C22G C24U U64C the figure was 0.538; with C4A A21U C46A, 0.58.

In the case of U2G C4U G6C C49G, the yeast fitness was at most 0.5. With C24G C27U C33U A57C the figure was at most 0.5; with C5A U35G A69C, at most 0.5; with A21U G25A C60U, at most 0.5. With G10A A20C G38A G41A A65C the figure was at most 0.5. Consider G17A C49A G52C G56A A69G, for which the yeast fitness was at most 0.5.

Take G41A A69U: the yeast fitness came out at 0.914. G12C A20U A45U G50A G51A: the yeast fitness was at most 0.5.

In the case of C4A C29A A70C, the yeast fitness was at most 0.5. Regarding G6A A40G A45U G56A, the yeast fitness was at most 0.5.

For U8G C27A C31A C33G, the yeast fitness was at most 0.5. Take G48A G50A A70U: the yeast fitness was determined as 0.812. With U35C A37C, the yeast fitness came to 0.817. With G18A A37U the figure was 0.6; with C49U C66A, 0.815.

Turning to G12A G17A, the yeast fitness worked out at 0.881. With G10A A20C C27G A40G A70C the figure was at most 0.5. Turning to A21U U26C, the yeast fitness came out at 0.657. The same measure for C33A G50U: 0.524.

As to G12A U19C A21U A69C, the yeast fitness worked out at 0.653.

With G23A G41C, the yeast fitness was found to be 0.803. Turning to C49A C61U A65G, the yeast fitness was 0.568. The same measure for U19C C24U A69C: 0.789. U2A G23A C29G A40C C55G: the yeast fitness is at most 0.5. The same measure for U16G G44C G68A A69U: 0.609.

Turning to U28A A57C C66G, the yeast fitness is at most 0.5. For the variant C4G A15G G23A C34G G68A, the yeast fitness was at most 0.5.

On to U2A C30A C61U, for which the yeast fitness is at most 0.5. With U16G C24G C27A the figure was at most 0.5. With A45G U54G the figure was 0.563; with C5U G9A G51C G52C, at most 0.5; with A36U A45U G52C, at most 0.5. The same measure for C31U G48A C61G C62A: 0.602; for G9A A36C A45C G63A: at most 0.5; for A14C A40G C62G G68A: at most 0.5. For the variant G12A A15G C49U A65C A70G, the yeast fitness is at most 0.5. With A36U A45U the figure was 0.728; with A15G A45C A69U, 0.779. With C5U U7G C62A the figure was at most 0.5. The same measure for C5G C27U G63A: at most 0.5; for A15C C30U: 0.572. Turning to U32A U35G A36U G38A U47C, the yeast fitness is at most 0.5.

On to G44A C60U G67C, for which the yeast fitness stood at 0.545. As for G12C U47A, the yeast fitness amounted to 0.596. With C27U C49U the figure was 1; with C55G, 0.695.

Consider A36C U47C, for which the yeast fitness stood at 0.674. With U3A A21G G23C A36U C60A the figure was at most 0.5. The same measure for U2A A36G C49A: at most 0.5; for C22G C62G A65U: 0.534; for U2G U26A U54A: at most 0.5. With C5U C11G C33A G67A the figure was at most 0.5; with A36C A42C, 0.727. For C33G G56C C62U, the yeast fitness was at most 0.5. Take C4U G18C A57U C62U U64A G68C: the yeast fitness is at most 0.5.

In the case of A69C A70G, the yeast fitness was determined as 1.02. Turning to U19A C22G A42G U54A G67A, the yeast fitness is at most 0.5. For C11U C31G C49G C62U G67C, the yeast fitness is at most 0.5.

G6A C33A: the yeast fitness was determined as 0.686. With U2G C27G C66U G67C A70G the figure was at most 0.5; with U3G A15G, 0.846. For the variant U7A C24U A69U, the yeast fitness is at most 0.5. With U47C C60A the figure was 0.603. The same measure for C11U C24G A42G: at most 0.5; for G9A C22A A65G: 0.617. The same measure for C11A C33G A43C G68A A70G: at most 0.5; for C29G C33G A42C: 0.54. A42U C55A: the yeast fitness was found to be 0.584.

For the variant C11A C30G C31U U32C A42G G52A, the yeast fitness is at most 0.5. The same measure for U13A C22G C29G A40U U54C C61G: at most 0.5; for G17C C30G: 0.581. For the variant C46U G58C, the yeast fitness was 0.825. With C27U C30U U53A C66U the figure was at most 0.5; with G18A A20U C29G A37U G48A, at most 0.5; with C34A G52C, 0.721. With G18A C34A A37U the figure was at most 0.5; with A14C C34A A37G C62U, at most 0.5; with C4U A20C G51C A57G, at most 0.5. With C24U C29G G38C A42C, the yeast fitness is at most 0.5.

As for G18C A36G C61A, the yeast fitness was at most 0.5. For the variant C5G G25A U59G, the yeast fitness was 0.631. The same measure for G9A G12C U13A G25A C30G C66A: at most 0.5; for A20C G41C A42C G56A U64C A70U: at most 0.5.

For A45U G48A C55A, the yeast fitness came out at 0.543. With G17A G38C A45U C66U the figure was at most 0.5. Take C5U U32C A45C: the yeast fitness stood at 0.733. With A15G C31G U35C A57U the figure was at most 0.5; with U2G C4G C31A A37C, at most 0.5; with C4A C49G, 0.704. With C33U G44A A65G the figure was 0.606; with C27A G41C A43C A69U, at most 0.5; with U8C A37G G38C, at most 0.5.

As to C4G G44A, the yeast fitness is 0.726. Turning to C5U A14U, the yeast fitness was determined as 0.718. With C4G A15U A37U the figure was 0.541; with C5U A37U A65G, 0.57.

C49U U59G: the yeast fitness worked out at 0.904. With G10A C62U A70U the figure was 0.531. The same measure for C29G C30G A57U A70G: 0.503. The same measure for C4U C61G C62A: at most 0.5. Turning to A21C U35A, the yeast fitness turned out to be 0.601. The same measure for A42G U54A: 0.612; for U2G C24U A45C G48A G67A: at most 0.5; for G10C A21G C22U C46U G56C: 0.58. As to C34G G50C A69U, the yeast fitness is at most 0.5. With G6A U8C G12C C29G C30U A45U C62U A69U the figure was 0.823. With C5U A20U C49A, the yeast fitness is at most 0.5.

As to G6A U8C A42C A45U C61G, the yeast fitness is at most 0.5. The same measure for G6C C27G C34A A65C: at most 0.5; for G10C A14U U19A C22U C62U: at most 0.5; for A20C U28C G41A: 0.592. With C5G U19G C22U U32C A65C the figure was at most 0.5; with C24G A36U A37C C66U G67A, at most 0.5. The same measure for U13C C34U: 0.668; for C27G U32A: 0.539. Take C5U C27G U32A: the yeast fitness was determined as 0.561. With G9A G44C G58A the figure was 0.766; with C24A C31U A42C U47C, at most 0.5; with G6C C11A C34G, at most 0.5. With U13G A20U U59A C66U the figure was at most 0.5; with A20U C49A G52A C61U, at most 0.5. For the variant U53G, the yeast fitness came to 0.629. Take C5A C24G A65U: the yeast fitness was 0.694. For C11A C27U G56C, the yeast fitness is at most 0.5. The same measure for G10A A43U A69C: 0.887.
